Values after ≈ are worked out from the molar mass of the structure shown. Starred links: 1 amine or outer side, 2 acyl side, 3 side chain; linkers in the order of their positions; H or OH if unused. Positions of bridges follow the written chain, without caps; N, C: chain ends. Non-standard residues stand in square brackets, D forms with d. Residues, ends and D or L forms follow the SMILES beside them. Chains are numbered I, II in the order given. Actinocin(1to9) = Cc1c2oc3c(C)ccc(C(=O)[*:2])c3nc-2c(C(=O)[*:1])c(N)c1=O; NMeV = CN[C@H](C(=O)O)C(C)C; Sar = CNCC(=O)O
How the values were obtained:
Assay type in all cases: functional
Bacillus subtilis = assay: Antimicrobial activity against Bacillus subtilis ATCC 6633 after 18 hrs; conditions: ATCC 6633, 18 h
How it was run: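 Serial broth dilution in microtiter wells. Compounds in MeOH were dispensed and the solvent evaporated in vacuo. Inoculum came from an overnight nutrient broth culture, adjusted to 10⁵ cells per mL, in NB medium. Incubation was 18 h. MIC was read as the minimal inhibitory concentration.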

Penicillium griseofulvum = assay: Antimicrobial activity against Penicillium griseofulvum DSM 847 after 24 hrs; conditions: DSM 847, 24 h
How it was run: (§1)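 Serial dilution in microtiter wells with YMG medium. Compounds in MeOH were dispensed and dried in vacuo. Spores were rinsed from well-grown 9-day-old YMG agar cultures with […], then adjusted to 10⁵ per mL. Concentrations ranged from 100 to 0.1 µg mL^-1 (eight levels). Incubation was 24 h. MIC was recorded.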

Trichoderma harzianum = assay: Antimicrobial activity against Trichoderma harzianum ATCC 64870 after 24 hrs; conditions: ATCC 64870, 24 h; how it was run: as §1
Stachybotrys chartarum = assay: Antimicrobial activity against Stachybotrys chartarum DSM 2144 after 24 hrs; conditions: DSM 2144, 24 h; how it was run: as §1
Yarrowia lipolytica = assay: Antimicrobial activity against Yarrowia lipolytica HT20after 24 hrs
How it was run: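 Yeast tested by serial dilution in YMG medium. Compound films were left in wells after MeOH evaporation in vacuo. Inoculum came from an overnight YMG culture, adjusted to 10⁵ cells per mL. After 24 h incubation, the minimal inhibitory concentration was determined.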

Mucor hiemalis = assay: Antimicrobial activity against Mucor hiemalis DSM 63298 after 24 hrs; conditions: DSM 63298, 24 h; how it was run: as §1

SMILES | MIC (Bacillus subtilis) [µg/mL] | MIC (Penicillium griseofulvum) [µg/mL] | MIC (Trichoderma harzianum) [µg/mL] | MIC (Stachybotrys chartarum) [µg/mL] | MIC (Yarrowia lipolytica) [µg/mL] | MIC (Mucor hiemalis) [µg/mL]
Cc1c2oc3c(C)ccc(C(=O)N[C@@H]4C(=O)N[C@H](C(C)C)C(=O)N5CCC[C@H]5C(=O)N(C)CC(=O)N(C)[C@@H](C(C)C)C(=O)O[C@@H]4C)c3nc-2c(C(=O)N[C@@H]2C(=O)N[C@H](C(C)C)C(=O)N3CCC[C@H]3C(=O)N(C)CC(=O)N(C)[C@@H](C(C)C)C(=O)O[C@@H]2C)c(N)c1=O [DACTINOMYCIN] (I: T[dV]P[Sar][NMeV] / II: T[dV]P[Sar][NMeV]; ester I:1-I:C, II:1-II:C; linker I:N-II:N via Actinocin(1to9)) | > 100 | 3.12 (≈ 2.49 µM) | 6.25 (≈ 4.98 µM) | 3.12 (≈ 2.49 µM) | 6.25 (≈ 4.98 µM) | 3.12 (≈ 2.49 µM)
CC1=C[C@@H]2[C@@H]([C@@H](/C=C/C=C/C(=O)O)[C@H]1/C(C)=C/CO)[C@H](C)CC[C@H]2O [CARNEIC ACID B] | 50 (≈ 144 µM) | 25 (≈ 72.2 µM) | 50 (≈ 144 µM) | 25 (≈ 72.2 µM) | 25 (≈ 72.2 µM) | 12.5 (≈ 36.1 µM)
Oc1cccc2c(-c3ccc(O)c4c(O)cccc34)ccc(O)c12 | 100 (≈ 314 µM) | > 100 | > 100 | > 100 | > 100 | 100 (≈ 314 µM)
CC1(C)S[C@@H]2[C@H](NC(=O)Cc3ccccc3)C(=O)N2[C@H]1C(=O)O [PENICILLIN G] | 3.12 (≈ 9.33 µM) | > 100 | > 100 | > 100 | > 100 | > 100
CC(=O)OC/C=C/C1=CC2=C(CO1)C(=O)[C@](C)(O)[C@H](OC(=O)c1c(C)cc(O)cc1O)C2 [RUBIGINOSIN A] | 50 (≈ 113 µM) | > 100 | > 100 | 100 (≈ 225 µM) | 100 (≈ 225 µM) | 25 (≈ 56.3 µM)
C/C=C(\C)[C@H]1C(C)=C[C@@H]2[C@@H]([C@H]1/C=C/C=C/C(=O)O)[C@H](C)CC[C@H]2O [CARNEIC ACID A] | 50 (≈ 151 µM) | 12 (≈ 36.3 µM) | 50 (≈ 151 µM) | 25 (≈ 75.7 µM) | 25 (≈ 75.7 µM) | 12.5 (≈ 37.8 µM)

— ChEMBL document CHEMBL1158042, “Carneic acids A and B, chemotaxonomically significant antimicrobial agents from the xylariaceous ascomycete Hypoxylon carneum” (2006)
